According to ChEMBL document CHEMBL1136140, “Tripeptide inhibitors of Yersinia protein-tyrosine phosphatase” (Bioorg Med Chem Lett, 2003):
pIC50, pKi: −log10 of the molar value. Square brackets hold non-standard residues; d marks the D form. Peptide text beside a SMILES is read from it. * marks the point of attachment. F2Pmp = N[C@@H](Cc1ccc(C(F)(F)P(=O)(O)O)cc1)C(=O)O; Fmoc = O=C(OCC1c2ccccc2-c2ccccc21)*; OBn = c1ccc(CO*)cc1

Assays:
[1] = biological target: Secreted effector protein (Yersinia pestis, UniProt O68720); experiment: Inhibition of Tyrosine phosphatase from Yersinia pestis expressed in Escherichia coli BL21 (DE3) cells
Secreted effector protein, sequence (O68720 whole entry): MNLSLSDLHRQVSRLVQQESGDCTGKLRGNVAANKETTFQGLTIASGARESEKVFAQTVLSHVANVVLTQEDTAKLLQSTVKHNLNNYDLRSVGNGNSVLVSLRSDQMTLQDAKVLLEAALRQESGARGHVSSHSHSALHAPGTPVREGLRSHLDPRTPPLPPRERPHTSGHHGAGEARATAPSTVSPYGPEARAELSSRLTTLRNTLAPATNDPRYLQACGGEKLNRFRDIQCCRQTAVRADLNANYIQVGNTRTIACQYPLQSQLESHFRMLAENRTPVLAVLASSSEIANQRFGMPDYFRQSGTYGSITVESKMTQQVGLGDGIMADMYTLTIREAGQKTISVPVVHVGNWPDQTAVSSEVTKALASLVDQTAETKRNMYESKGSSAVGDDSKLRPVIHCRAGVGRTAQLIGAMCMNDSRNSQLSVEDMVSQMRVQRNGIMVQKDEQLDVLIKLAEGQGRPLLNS
In short: (§1)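 Recombinant enzymes made in E. coli BL21(DE3) and purified as published previously. Assay run at 30 °C, pH 7.0, in 50 mM 3,3-dimethylglutarate, 1 mM EDTA, ionic strength brought to 150 mM with NaCl. Substrate pNPP fixed at each enzyme's Km. Enzyme added to start, NaOH quench, A405 read. Six to eight inhibitor concentrations used. IC50 obtained by fitting relative activity to a four-parameter slope-factor equation.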

[2] = biological target: T1, Tyrosine-protein phosphatase non-receptor type 1 (Homo sapiens, UniProt P18031); experiment: Inhibition of human Protein-tyrosine phosphatase 1B expressed in Escherichia coli BL21 (DE3) cells; in short: as §1
T1 sequence (P18031 whole entry): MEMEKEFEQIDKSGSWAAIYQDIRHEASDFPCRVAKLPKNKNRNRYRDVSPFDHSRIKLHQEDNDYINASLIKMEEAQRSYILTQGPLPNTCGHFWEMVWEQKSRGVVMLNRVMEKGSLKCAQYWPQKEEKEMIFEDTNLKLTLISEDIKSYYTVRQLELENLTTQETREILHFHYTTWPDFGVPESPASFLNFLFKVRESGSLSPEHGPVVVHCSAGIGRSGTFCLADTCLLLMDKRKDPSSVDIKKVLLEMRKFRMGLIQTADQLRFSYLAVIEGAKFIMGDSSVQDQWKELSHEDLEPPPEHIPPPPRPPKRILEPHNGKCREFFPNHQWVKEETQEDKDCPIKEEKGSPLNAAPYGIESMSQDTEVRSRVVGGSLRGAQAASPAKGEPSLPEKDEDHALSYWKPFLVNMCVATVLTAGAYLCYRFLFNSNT

[3] = biological target: T1, Tyrosine-protein phosphatase non-receptor type 1; experiment: Inhibitory potency against human Protein-tyrosine phosphatase 1B expressed in Escherichia coli BL21 (DE3) cells; in short: as §1

CC(C)C[C@H](NC(=O)[C@H](Cc1ccc(OC(F)(C(=O)O)C(=O)O)cc1)NC(=O)[C@H](CCC(=O)OCc1ccccc1)NC(=O)OCC1c2ccccc2-c2ccccc21)C(N)=O showed a pIC50 [1] of 5.54 and a pIC50 [2] of 5.82.

Compound CC(C)C[C@H](NC(=O)[C@H](Cc1ccc(CC(=O)O)c(C(=O)O)c1)NC(=O)[C@H](CCC(=O)O)NC(=O)OCC1c2ccccc2-c2ccccc21)C(N)=O has a pIC50 [1] of less than 3.10 and a pIC50 [2] of 6.15.

Compound CC(C)C[C@H](NC(=O)[C@H](Cc1ccc(C(F)(F)C(=O)O)cc1)NC(=O)[C@H](CCC(=O)O)NC(=O)OCC1c2ccccc2-c2ccccc21)C(N)=O has a pIC50 [1] of less than 3.10 and a pIC50 [2] of 5.85.

CC(C)C[C@H](NC(=O)[C@H](Cc1ccc(CC(=O)O)c(O)c1)NC(=O)[C@H](CCC(=O)O)NC(=O)OCC1c2ccccc2-c2ccccc21)C(N)=O was tested, and the pIC50 [1] was less than 3.10 and the pIC50 [2] was 5.40.

CC(C)C[C@H](NC(=O)[C@H](Cc1ccc(C(F)(C(=O)O)C(=O)O)cc1)NC(=O)[C@H](CCC(=O)OCc1ccccc1)NC(=O)OCC1c2ccccc2-c2ccccc21)C(N)=O gave a pIC50 [1] of 5.51 and a pIC50 [2] of 5.51.

Compound CC(C)C[C@H](NC(=O)[C@H](Cc1ccc(OC(C(=O)O)C(=O)O)cc1)NC(=O)[C@H](CCC(=O)O)NC(=O)OCC1c2ccccc2-c2ccccc21)C(N)=O has a pIC50 [1] of less than 3.10 and a pKi [3] of 4.54.

CC(C)C[C@H](NC(=O)[C@H](Cc1ccc(OCC(=O)O)c(C(=O)O)c1)NC(=O)[C@H](CCC(=O)OCc1ccccc1)NC(=O)OCC1c2ccccc2-c2ccccc21)C(N)=O showed a pIC50 [1] of 4.98 and a pIC50 [2] of 5.08.

CC(C)C[C@H](NC(=O)[C@H](Cc1ccc(OCC(=O)O)c(C(=O)O)c1)NC(=O)[C@H](CCC(=O)O)NC(=O)OCC1c2ccccc2-c2ccccc21)C(N)=O showed a pIC50 [1] of less than 4.00 and a pIC50 [2] of 4.26.

CC(C)C[C@H](NC(=O)[C@H](Cc1ccc(C(C(=O)O)C(=O)O)cc1)NC(=O)[C@H](CCC(=O)O)NC(=O)OCC1c2ccccc2-c2ccccc21)C(N)=O showed a pIC50 [1] of less than 3.10 and a pIC50 [2] of 6.10.

Work on CC(C)C[C@H](NC(=O)[C@H](Cc1ccc(C(F)(C(=O)O)C(=O)O)cc1)NC(=O)[C@H](CCC(=O)O)NC(=O)OCC1c2ccccc2-c2ccccc21)C(N)=O yielded a pIC50 [1] of less than 3.10 and a pIC50 [2] of 6.15.

Work on CC(C)C[C@H](NC(=O)[C@H](Cc1ccc(OCC(=O)O)cc1)NC(=O)[C@H](CCC(=O)OCc1ccccc1)NC(=O)OCCc1ccccc1)C(N)=O yielded a pIC50 [1] of 5.10 and a pIC50 [2] of 4.24.

CC(C)C[C@H](NC(=O)[C@H](Cc1ccc(OC(C(=O)O)C(=O)O)cc1)NC(=O)[C@H](CCC(=O)OCc1ccccc1)NC(=O)OCC1c2ccccc2-c2ccccc21)C(N)=O showed a pIC50 [1] of 4.09 and a pIC50 [2] of 3.94.

With CC(C)C[C@H](NC(=O)[C@H](Cc1ccc(CC(=O)O)c(C(=O)O)c1)NC(=O)[C@H](CCC(=O)OCc1ccccc1)NC(=O)OCC1c2ccccc2-c2ccccc21)C(N)=O the pIC50 [1] was 3.85 and the pIC50 [2] was 4.36.

Compound CC(C)C[C@H](NC(=O)[C@H](Cc1ccc(C(F)(F)P(=O)(O)O)cc1)NC(=O)[C@H](CCC(=O)OCc1ccccc1)NC(=O)OCC1c2ccccc2-c2ccccc21)C(N)=O (Fmoc-Glu(OBn)-[F2Pmp]-Leu-NH2) has a pIC50 [1] of 5.28 and a pIC50 [2] of 5.85.
